Two compounds from ChEMBL document CHEMBL2331279, “Rational design and synthesis of 4-substituted 2-pyridin-2-ylamides with inhibitory effects on SH2 domain-containing inositol 5'-phosphatase 2 (SHIP2)” (Eur J Med Chem, 2013) can be followed below.

For orientation: inhibition in vivo means the percentage by which the read-out fell short of the control.

The source made the active and inactive calls. The rule behind the calls is not given here.

Data set [1] relates to Mus musculus. The data set is described as follows: Antidiabetic activity in db/db mouse assessed as decrease in glucose intolerance at 300 mg/kg, po bid for 10 days by glucose tolerance test. The format is functional, organism-based. Set-up: dose 300 mg/kg. The gist of the method: (§1)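 Male mice, 8 weeks old, dosed orally twice daily with 300 mg/kg in 0.5% methylcellulose, or vehicle, for 13 days (C57BL/6J) or 10 days (db/db). After a 6 h fast, glucose 2 g/kg given ip. Tail-vein blood sampled at set times and plasma glucose measured by glucometer. AUC calculated. Mean ± SE, n=5-8; ANOVA with Bonferroni test versus vehicle.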

Data set [2] concerns Mus musculus. Put plainly: Decrease in glucose-6-phosphatase gene expression in db/db mouse liver at 300 mg/kg, po bid for 12 to 13 days by real time RT-PCR analysis. Type of data set: functional, organism-based. The arrangement: dose 300 mg/kg. The gist of the method: (§2)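 db/db mice dosed orally twice daily with 300 mg/kg or vehicle for 12-13 days, then fasted overnight and liver removed. Gluconeogenic gene mRNA measured by SYBR-green real-time PCR and expressed as fold change versus vehicle. Mean ± SE, n=7-8; ANOVA with Bonferroni test.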
For orientation: Real-time PCR tracks product formation cycle by cycle.

Data set [3] has as its system Mus musculus. The data set is described as follows: Toxicity in db/db mouse assessed as liver weight at 300 mg/kg, po bid for 12 to 13 days measured on day 12 to 13 (reference value: 1.57 +/-0.04 gms). The format is organism-based. Set-up: dose 300 mg/kg, route oral. The note with it: in vivo.
Data set [4] deals with Mus musculus. Put plainly: Decrease in PEPCK gene expression in db/db mouse liver at 300 mg/kg, po bid for 12 to 13 days by real time RT-PCR analysis. The format is functional, organism-based. Set-up: dose 300 mg/kg. The gist of the method: as §2
For data set [5], the system named is Mus musculus. The data set is described as follows: Toxicity in C57BL/6J mouse assessed as fasting plasma glucose level at 300 mg/kg, po bid for 12 to 13 days measured on day 15 (reference value: 78 +/-6 mg/dl). The format is organism-based. Set-up: dose 300 mg/kg, route oral. The note with it: in vivo.
Data set [6] concerns Mus musculus. Put plainly: Antidiabetic activity in db/db mouse assessed as decrease in HOMA-R index of insulin resistance at 300 mg/kg, po bid for 12 to 13 days. Type of data set: functional, organism-based. Set-up: dose 300 mg/kg.
Data set [7] deals with T1, Phosphatidylinositol 3,4,5-trisphosphate 5-phosphatase 2 (Rattus norvegicus) (UniProt Q9WVR3).
T1 sequence (whole entry): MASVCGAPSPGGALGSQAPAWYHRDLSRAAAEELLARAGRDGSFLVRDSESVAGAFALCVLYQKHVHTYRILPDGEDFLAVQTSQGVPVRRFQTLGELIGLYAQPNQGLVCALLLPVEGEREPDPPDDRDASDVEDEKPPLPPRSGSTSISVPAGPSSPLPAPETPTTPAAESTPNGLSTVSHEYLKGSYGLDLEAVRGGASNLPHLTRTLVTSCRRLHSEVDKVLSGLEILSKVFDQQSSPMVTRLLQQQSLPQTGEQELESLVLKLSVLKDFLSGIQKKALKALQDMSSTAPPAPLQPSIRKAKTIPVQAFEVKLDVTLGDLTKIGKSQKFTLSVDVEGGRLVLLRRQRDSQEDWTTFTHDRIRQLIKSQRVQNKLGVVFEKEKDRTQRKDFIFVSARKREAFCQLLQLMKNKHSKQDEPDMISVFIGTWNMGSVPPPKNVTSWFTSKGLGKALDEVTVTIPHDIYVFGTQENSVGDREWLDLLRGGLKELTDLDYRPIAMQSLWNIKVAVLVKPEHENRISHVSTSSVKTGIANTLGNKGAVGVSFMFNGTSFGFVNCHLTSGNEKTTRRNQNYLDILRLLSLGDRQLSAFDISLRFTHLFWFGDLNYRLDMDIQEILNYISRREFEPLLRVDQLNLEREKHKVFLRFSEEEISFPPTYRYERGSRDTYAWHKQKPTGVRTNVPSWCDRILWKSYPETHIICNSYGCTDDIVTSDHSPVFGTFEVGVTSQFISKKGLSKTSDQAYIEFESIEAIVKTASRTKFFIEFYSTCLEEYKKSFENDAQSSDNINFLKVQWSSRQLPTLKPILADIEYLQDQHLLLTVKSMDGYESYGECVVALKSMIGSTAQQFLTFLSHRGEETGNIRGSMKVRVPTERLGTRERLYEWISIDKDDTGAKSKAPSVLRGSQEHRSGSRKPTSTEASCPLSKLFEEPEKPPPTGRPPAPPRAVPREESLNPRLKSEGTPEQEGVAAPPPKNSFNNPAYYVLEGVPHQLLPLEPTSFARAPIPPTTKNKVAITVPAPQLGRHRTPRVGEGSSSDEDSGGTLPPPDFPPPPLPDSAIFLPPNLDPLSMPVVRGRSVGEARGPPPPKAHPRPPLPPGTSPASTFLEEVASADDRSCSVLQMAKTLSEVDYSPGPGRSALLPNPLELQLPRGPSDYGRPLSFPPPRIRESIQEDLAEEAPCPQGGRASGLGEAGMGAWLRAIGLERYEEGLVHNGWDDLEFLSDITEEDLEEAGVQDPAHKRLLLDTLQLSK
Put plainly: Inhibition of SHIP2 in TNF alpha-treated Sprague-Dawley rat cortical neuron assessed as potentiation of insulin-stimulated Akt phosphorylation at Thr308 at 10 uM treated for 15 mins after TNF alpha challenge for 3 days and prior to insulin stimulation measured after 5 mins by Western blot analysis relative to untreated control. Background: A western blot detects proteins with antibodies after separation by electrophoresis.

Data set [8] deals with Mus musculus. Put plainly: Toxicity in C57BL/6J mouse assessed as food intake at 300 mg/kg, po bid for 12 to 13 days measured on day 10 (reference value: 3.72 +/-0.23 gms/day). Type of data set: organism-based. The arrangement: dose 300 mg/kg, route oral. The note with it: in vivo.
In data set [9] the test system is Mus musculus. The data set is described as follows: Antidiabetic activity in db/db mouse assessed as fasting plasma glucose level at 300 mg/kg, po bid for 12 to 13 days measured on day 12 to 13 (reference value: 106 +/-6 mg/dl). Type of data set: functional.
Data set [10] relates to Mus musculus. The data set is described as follows: Toxicity in C57BL/6J mouse assessed as body weight at 300 mg/kg, po bid for 12 to 13 days measured on day 10 (reference value: 23.2 +/-0.4 gms). The conditions noted are these: in vivo. Set-up: dose 300 mg/kg, route oral. Type of data set: organism-based.
Data set [11] deals with Mus musculus. Put plainly: Toxicity in C57BL/6J mouse assessed as effect on glucose tolerance at 300 mg/kg, po bid for 13 days by glucose tolerance test. The conditions noted are these: in vivo, 312 h. Type of data set: organism-based. The arrangement: dose 300 mg/kg, route oral. The method, boiled down: as §1
Data set [12] has as its system Mus musculus. Put plainly: Toxicity in C57BL/6J mouse assessed as serum insulin level at 300 mg/kg, po bid for 12 to 13 days measured on day 15 (reference value: 0.25 +/-0.11 ng/ml). The format is organism-based. Set-up: dose 300 mg/kg, route oral. The conditions noted are these: in vivo.
Data set [13] relates to Mus musculus. Put plainly: Toxicity in db/db mouse assessed as epididymal white adipose tissue weight at 300 mg/kg, po bid for 12 to 13 days measured on day 12 to 13 (reference value: 1.82 +/-0.1 gms). The format is organism-based. The arrangement: dose 300 mg/kg, route oral. The conditions noted are these: in vivo.
Data set [14] relates to Mus musculus. The data set is described as follows: Antidiabetic activity in db/db mouse assessed as serum insulin level at 300 mg/kg, po bid for 12 to 13 days measured on day 12 to 13 (reference value: 7.30 +/-1.10 ng/ml). Type of data set: functional.
Data set [15] has as its system Mus musculus. The data set is described as follows: Antidiabetic activity in db/db mouse assessed as decrease in glucose area under curve at 300 mg/kg, po bid for 10 days by glucose tolerance test relative vehicle treated control. Type of data set: functional. The conditions noted are these: 240 h. The gist of the method: as §1

With `O=C(Cc1c(F)cccc1F)Nc1cc(OCc2ccc(Cl)cc2)ccn1`, the inhibition entry in [1], in data set [2], in data set [4] and in data set [6] was “Active” each time. Moreover, the Activity in data set [3] was 1.67 g; in data set [5], 88 mg/dL; in data set [8], 3.94 g/day; in data set [9], 83 mg/dL; in [10], 23.4 g; in data set [11], “Non-toxic”. The results for the Activity in [12], in data set [13] and in data set [14] were 0.21 ng/mL, 1.86 g and 6.86 ng/mL, respectively. The fold change (FC) in data set [7] amounted to 2.2. The inhibition in vivo at 300 mg/kg in data set [15] is 16%.

In the case of `C[C@H](NC(=O)c1sccc1OCc1ccc(Cl)cc1)c1ccccc1`, the inhibition entry in data set [1], in data set [2], in [4] and in data set [6] was “Active” each time. Further, the Activity in [3] was 1.8 g; in data set [5], 87 mg/dL; in [8], 4.1 g/day; in data set [9], 77 mg/dL; in data set [10] it was 23 g; in data set [11], “Non-toxic”. The values for the Activity in [12], in data set [13] and in [14] were 0.1 ng/mL, 1.75 g and 9.95 ng/mL, respectively. Further, in data set [7], the fold change (FC) amounted to 1.5. Moreover, the inhibition in vivo at 300 mg/kg in data set [15] amounted to 14%.
